Results from ChEMBL document CHEMBL4480462, “HPLC-Based Activity Profiling for Antiprotozoal Compounds in the Endemic Iranian Medicinal Plant Helichrysum oocephalum” (J Nat Prod, 2019).

What was measured:
Leishmania donovani = test: Antileishmanial activity against Leishmania donovani MHOM-ET-67/L82 axenic amastigotes after 70 hrs by resazurin staining based fluorescence assay; type: functional, organism-based; conditions: MHOM-ET-67/L82, 70 h
In short: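 Axenically grown amastigotes of strain MHOM-ET-67/L82 were exposed to serial drug dilutions of 11 3-fold steps spanning 100 to 0.001 μg/mL, with miltefosine as reference. IC50 was obtained by linear regression. Each assay was run singly and repeated at least twice, and the reported value is the average of two independent assays.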

Plasmodium falciparum = test: Antiplasmodial activity against Plasmodium falciparum NF54 infected in human erythrocytes assessed as reduction in [3H]-hypoxanthine incorporation pretreated for 48 hrs followed by [3H]-hypoxanthine addition measured after 24 hrs by liquid scintillation counting method; type: functional, organism-based
In short: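 Erythrocytic-stage NF54 parasites were tested over 11 3-fold serial dilutions from 100 to 0.001 μg/mL, with chloroquine as reference. IC50 was derived by linear regression. Runs were single and repeated at least twice, and the value given is the mean of two independent assays.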

L6 = test: Cytotoxicity against rat L6 cells; type: cell-based
In short: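 Rat skeletal myoblast L6 cells were exposed to 11 3-fold serial drug dilutions covering 100 to 0.001 μg/mL, with podophyllotoxin as reference. IC50 was calculated by linear regression. Runs were single and repeated at least two times, and the figure is the mean of two independent assays.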

[1] = Selectivity index, ratio of IC50 for rat L6 cells to IC50 for axenic amastigotes
In short: (§1)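 The selectivity index is the IC50 in L6 cells divided by the IC50 in the named parasite. Each IC50 comes from 11-step 3-fold dilution series (100 to 0.001 μg/mL) fitted by linear regression and averaged over two independent assays.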

[2] = Selectivity index, ratio of IC50 for rat L6 cells to IC50 for Plasmodium falciparum NF54 infected in human erythrocytes; type: toxicity, cell-based; conditions: read-out: Ratio IC50; in short: as §1

CC(=O)c1c(O)c(CC=C(C)C)c(O)c2c1OC1(C2)OC(C)=C(C)C1=O (configuration not stated)
IC50 (Leishmania donovani): 5.1 µM
IC50 (Plasmodium falciparum): 14.6 µM
IC50 (L6): 56.3 µM
Ratio IC50 [1]: 11.1
selectivity ratio [2]: 3.9

CCc1oc(=O)c(Cc2c(O)c(CC=C(C)C)c(O)c(C(=O)C(C)CC)c2O)c(O)c1C (configuration not stated)
IC50 (Leishmania donovani): 16.8 µM
IC50 (Plasmodium falciparum): 2.5 µM
IC50 (L6): 37.8 µM
Ratio IC50 [1]: 2.25
selectivity ratio [2]: 5.36

CC(C)=CCc1c(O)c(Cc2c(O)c(C)c(C)oc2=O)c(O)c(C(=O)C(C)C)c1O
IC50 (Leishmania donovani): 5.8 µM
IC50 (Plasmodium falciparum): 8 µM
IC50 (L6): 61.1 µM
Ratio IC50 [1]: 10.4
selectivity ratio [2]: 5.5

CCc1oc(=O)c(Cc2c(O)c(CC=C(C)CCC=C(C)C)c(O)c(C(=O)C(C)CC)c2O)c(O)c1C (configuration not stated)
IC50 (Leishmania donovani): 5.6 µM
IC50 (Plasmodium falciparum): 1.2 µM
IC50 (L6): 36.3 µM
Ratio IC50 [1]: 6.4
selectivity ratio [2]: 15.7

CC(C)=CCCC(C)=CCc1c(O)c(Cc2c(O)c(C)c(C)oc2=O)c(O)c(C(=O)C(C)C)c1O
IC50 (Leishmania donovani): 3.1 µM
IC50 (Plasmodium falciparum): 5.7 µM
IC50 (L6): 38.4 µM
Ratio IC50 [1]: 12.3
selectivity ratio [2]: 9.6

CCc1oc(=O)c(Cc2c(O)c(C)c(CC)oc2=O)c(O)c1C [HELIPYRONE]
IC50 (Leishmania donovani): 14.9 µM
IC50 (Plasmodium falciparum): 8.9 µM
IC50 (L6): 54.3 µM
Ratio IC50 [1]: 3.6
selectivity ratio [2]: 5.4

CC(C)=CCCC(C)=CCc1c(O)c2c(c(C(=O)C(C)C)c1O)OC1(C2)OC(C)=C(C)C1=O (configuration not stated)
IC50 (Leishmania donovani): 2.2 µM
IC50 (Plasmodium falciparum): 7.2 µM
IC50 (L6): 18.8 µM
Ratio IC50 [1]: 8.5
selectivity ratio [2]: 5.5

CCC1=C(C)C(=O)C2(Cc3c(O)c(CC=C(C)C)c(O)c(C(=O)C(C)C)c3O2)O1 (configuration not stated)
IC50 (Leishmania donovani): 6 µM
IC50 (Plasmodium falciparum): 18 µM
IC50 (L6): 43 µM
Ratio IC50 [1]: 7.2
selectivity ratio [2]: 2.1

CCC(C)C(=O)c1c(O)c(CC=C(C)C)c(O)c2c1OC1(C2)OC(C)=C(C)C1=O (configuration not stated)
IC50 (Leishmania donovani): 1.7 µM
IC50 (Plasmodium falciparum): 7.6 µM
IC50 (L6): 13.2 µM
Ratio IC50 [1]: 7.6
selectivity ratio [2]: 4.8

CCc1oc(=O)c(Cc2c(O)c3c(c(C(=O)C(C)C)c2O)OC(C)(CCC=C(C)C)C=C3)c(O)c1C (racemic)
IC50 (Leishmania donovani): 1.9 µM
IC50 (Plasmodium falciparum): 9.3 µM
IC50 (L6): 21.4 µM
Ratio IC50 [1]: 11.2
selectivity ratio [2]: 2.3

CCC1=C(C)C(=O)C2(Cc3c(O)c(CC=C(C)C)c(O)c(C(C)=O)c3O2)O1 (configuration not stated)
IC50 (Leishmania donovani): 5.8 µM
IC50 (Plasmodium falciparum): 23.1 µM
IC50 (L6): 55.1 µM
Ratio IC50 [1]: 9.5
selectivity ratio [2]: 2.3

CC(C)=CCc1c(O)c2c(c(C(=O)C(C)C)c1O)OC1(C2)OC(C)=C(C)C1=O (configuration not stated)
IC50 (Leishmania donovani): 1.9 µM
IC50 (Plasmodium falciparum): 22.7 µM
IC50 (L6): 20.1 µM
Ratio IC50 [1]: 10.5
selectivity ratio [2]: 1.9

CCc1oc(=O)c(Cc2c(O)c(CC=C(C)CCC=C(C)C)c(O)c(C(=O)C(C)C)c2O)c(O)c1C
IC50 (Leishmania donovani): 2.7 µM
IC50 (Plasmodium falciparum): 3.8 µM
IC50 (L6): 39.7 µM
Ratio IC50 [1]: 15
selectivity ratio [2]: 11.3

Cc1oc(=O)c(Cc2c(O)c(C)c(C)oc2=O)c(O)c1C
IC50 (Leishmania donovani): 15.7 µM
IC50 (Plasmodium falciparum): 22.3 µM
IC50 (L6): 26.5 µM
Ratio IC50 [1]: 1.7
selectivity ratio [2]: 2.5

CCc1oc(=O)c(Cc2c(O)c(C)c(C)oc2=O)c(O)c1C
IC50 (Leishmania donovani): 15.5 µM
IC50 (Plasmodium falciparum): 18.1 µM
IC50 (L6): 43.9 µM
Ratio IC50 [1]: 2.8
selectivity ratio [2]: 3.4

CCC(C)C(=O)c1c(O)c(CC=C(C)C)c(O)c(Cc2c(O)c(C)c(C)oc2=O)c1O (configuration not stated)
IC50 (Leishmania donovani): 4.8 µM
IC50 (Plasmodium falciparum): 5.5 µM
IC50 (L6): 55.5 µM
Ratio IC50 [1]: 11.5
selectivity ratio [2]: 7.9

CCc1oc(=O)c(Cc2c(O)c(CC=C(C)C)c(O)c(C(=O)C(C)C)c2O)c(O)c1C
IC50 (Leishmania donovani): 13.7 µM
IC50 (Plasmodium falciparum): 7.4 µM
IC50 (L6): 52.2 µM
Ratio IC50 [1]: 3.8
selectivity ratio [2]: 7.6

CCCCCCCCCCCCCCCCOP(=O)([O-])OCC[N+](C)(C)C [MILTEFOSINE]
IC50 (Leishmania donovani): 0.285 µM

CC(=O)c1c(O)c(Cc2c(O)c(C)c(C)oc2=O)c(O)c2c1OC(C)(C)C=C2
IC50 (Leishmania donovani): 1.8 µM
IC50 (Plasmodium falciparum): 11.3 µM
IC50 (L6): 53.1 µM
Ratio IC50 [1]: 29.7
selectivity ratio [2]: 4.7

CC(=O)c1c(O)c(CC=C(C)CCC=C(C)C)c(O)c2c1OC1(C2)OC(C)=C(C)C1=O (configuration not stated)
IC50 (Leishmania donovani): 2.8 µM
IC50 (Plasmodium falciparum): 23.9 µM
IC50 (L6): 43.4 µM
Ratio IC50 [1]: 15.6
selectivity ratio [2]: 2.2

CCc1oc(=O)c(Cc2c(O)c(Cc3c(O)c(C)c(CC)oc3=O)c(O)c(C(=O)C(C)C)c2O)c(O)c1C
IC50 (Leishmania donovani): 2.5 µM
IC50 (Plasmodium falciparum): 8.6 µM
IC50 (L6): 57.6 µM
Ratio IC50 [1]: 22.9
selectivity ratio [2]: 4.4

CCc1oc(=O)c(Cc2c(O)c(C(=O)C(C)C)c(O)c3c2O[C@@]2(C)CC[C@@H]4[C@H]2[C@H]3C4(C)C)c(O)c1C
IC50 (Leishmania donovani): 2 µM
IC50 (Plasmodium falciparum): 7.12 µM
IC50 (L6): 12 µM
Ratio IC50 [1]: 6
selectivity ratio [2]: 1.7

CCC(=O)c1c(O)c(CC=C(C)C)c(O)c2c1OC1(C2)OC(C)=C(C)C1=O (configuration not stated)
IC50 (Leishmania donovani): 7.1 µM
IC50 (Plasmodium falciparum): 31.7 µM
IC50 (L6): 44.1 µM
Ratio IC50 [1]: 6.2
selectivity ratio [2]: 0.8

CCC(C)C(=O)c1c(O)c(CC=C(C)CCC=C(C)C)c(O)c(Cc2c(O)c(C)c(C)oc2=O)c1O (configuration not stated)
IC50 (Leishmania donovani): 4.4 µM
IC50 (Plasmodium falciparum): 2.6 µM
IC50 (L6): 48.3 µM
Ratio IC50 [1]: 11.1
selectivity ratio [2]: 7.7

COc1cc([C@@H]2c3cc4c(cc3[C@H](O)[C@H]3COC(=O)[C@H]23)OCO4)cc(OC)c1OC [PODOFILOX]
IC50 (L6): 0.005 µM
